Results from PMC10810238 (Arabian journal of chemistry, 2023).
Several values for one entry are separate records, joined by “and”; a condition that tells them apart may be missing. Identical values can stand only once. Like-named read-outs stand apart in the source and are kept apart here.

Columns and labels:
[1] = tested on: P. falciparum NF 54 strain; conditions: ref Miglianico et al., 2023; cited from earlier work
[2] = tested on: P. falciparum NF54 strain; assay: In vitro antiplasmodial screening, 3H-hypoxanthine incorporation assay; format: cell-based, Plasmodium falciparum; conditions: for Selectivity Index: L6 IC50 / Pf IC50
In short: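 P. falciparum NF54 erythrocytic stages were grown in human A+ red cells (2.5% haematocrit, 0.3% parasitaemia) in hypoxanthine-free RPMI 1640 with HEPES, NaHCO₃, neomycin and Albumax. Test compound was stocked in DMSO at 10 mg/ml and diluted in medium to […]. Plates ran 48 h at 37 °C under 4% CO₂/3% O₂/93% N₂, then 0.5 µCi ³H-hypoxanthine was added for 24 h. Cells were harvested for scintillation counting. IC50 came from sigmoidal curves by linear regression, with chloroquine as standard.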

[3] = In vitro cytotoxicity with L-6 cells; format: cell-based; conditions: rat, L-6 cells (rat skeletal myoblasts)
[4] = tested on: Plasmodium berghei NK 65 strain; assay: Peter's four-day suppressive test; format: in vivo, Plasmodium berghei in Swiss albino mice; conditions: for % Parasitemia: mean ± SEM
[5] = tested on: Plasmodium berghei NK 65 strain; assay: Mean Survival Time; format: in vivo, Plasmodium berghei in Swiss albino mice
In short: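 Peters' 4-day suppressive design: male and female Swiss albino mice (14–31 g) were inoculated with P. berghei NK 65 and randomised into five groups. Test compound in vehicle (100, 200 or 400 mg/kg) was given orally once daily on days 0–4, first dose 2 h after inoculation. Chloroquine at 100 mg/kg was the positive control and vehicle alone the negative control. Mortality was recorded for 30 days from inoculation.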

In vivo acute toxicity = assay: In vivo acute toxicity; parameters: species or system Swiss albino mice
In short: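 Male and female Swiss albino mice, 6–8 weeks old, were dosed per OECD guidance. Each group got one oral dose of test compound (100, 200, 400, 2000 or 5000 mg/kg) in 10% DMSO/10% Tween 80/80% water; a vehicle group served as control. Intoxication signs and mortality were watched for the first 30 min, then over 14 d. Mice were weighed on the first and final day (final day 14 d for the three lower doses, 7 d for the two higher). LD50 was the geometric mean of the least lethal dose and the highest non-lethal dose (Lorke). Kidney and liver were examined by histology, with paired t-test statistics.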

[6] = Plasmodium falciparum, NF54, read-out: Antiplasmodial (Pf) IC50, NF54 strain, erythrocytic stages
[7] = read-out: Antiplasmodial (Pf) IC50, NF54 strain, erythrocytic stages
[8] = 100 mg/kg oral daily Days 0-4, Day 4 blood
[9] = 100 mg/kg oral daily Days 0-4, monitored 30 days, (+) = animals survived

## CCc1nc(N)nc(N)c1-c1ccc(Cl)cc1 [Pyrimethamine]
[1]
  IC50: 0.017 µM

## N=C(NO)c1ccc(NC(=S)NOCc2ccccc2)cc1 [Compound 2b, 4-(3-(Benzyloxy)thioureido)-N-hydroxybenzimidamide]
[2]
  Selectivity Index: 7.59
[2]; [6]
  IC50: 2.4 µM
[3]
  IC50 at 72 h: 18.2 µM

## Nc1ccc(C(=O)NO)cc1 [Compound 3b, 4-Aminobenzenecarbohydroxamic acid]
[2]
  Selectivity Index: 44.92
[2]; [6]
  IC50: < 0.2 µM
[2]; [7]
  IC50: 0.147 µM
[4]; 100 mg/kg oral daily Days 0-4
  % Suppression ± SEM: 51.99 ± 10.38%
[4]; [8]
  % Parasitemia: 6.25 ± 0.95%
[4]; 200 mg/kg oral daily Days 0-4
  % Suppression ± SEM: 78.55 ± 13.35%
[4]; 200 mg/kg oral daily Days 0-4, Day 4 blood
  % Parasitemia: 2.95 ± 1.95%
[4]; 400 mg/kg oral daily Days 0-4
  % Suppression ± SEM: 80.53% and 80.53 ± 3.26%
[4]; 400 mg/kg oral daily Days 0-4, Day 4 blood
  % Parasitemia: 2.6 ± 0.6%
[5]; [9]
  MST: 24 days
[5]; 200 mg/kg oral daily Days 0-4, monitored 30 days
  MST: 29.5 days
[5]; 400 mg/kg oral daily Days 0-4, monitored 30 days, (+) = animals survived
  MST: 30 (+) days
[3]
  IC50 at 72 h: 6.6 µM
In vivo acute toxicity; 100 mg/kg bdw oral, 4 mice
  Mortality D0: 0
  Mortality D1: 0
  Mortality D5: 1
  Mortality D7: 0
  Mortality D14: 0
In vivo acute toxicity; 100 mg/kg, 200 mg/kg and 400 mg/kg, mice
  Liver histology: mild to moderate vacuolar degeneration of hepatocytes
In vivo acute toxicity; 100 mg/kg, mice
  Kidney histology: Kidney tubular degeneration
In vivo acute toxicity; 200 mg/kg bdw oral, 4 mice
  % Mortality: 0%
  Mortality D0: 0
  Mortality D1: 0
  Mortality D5: 0
  Mortality D7: 0
  Mortality D14: 0
In vivo acute toxicity; 400 mg/kg bdw oral, 4 mice
  Mortality D0: 0
  Mortality D1: 1
  Mortality D5: 0
  Mortality D7: 0
  Mortality D14: 0
In vivo acute toxicity; 400 mg/kg, mice
  Kidney histology: Severe congestion and edema
In vivo acute toxicity; 2,000 mg/kg bdw oral, 4 mice
  % Mortality: 0%
  Mortality D0: 0
  Mortality D1: 0
  Mortality D5: 0
  Mortality D7: 0
  Mortality D14: 0
In vivo acute toxicity; 2000 mg/kg, mice
  Kidney histology: no lesions
In vivo acute toxicity; 5,000 mg/kg bdw oral, 1 mouse
  % Mortality: 0%
  Mortality D0: 0
  Mortality D1: 0
  Mortality D5: 0
  Mortality D7: 0
  Mortality D14: 0
In vivo acute toxicity; 5000 mg/kg, single oral dose, mice
  Toxicity at the highest concentration limit: no toxicity
In vivo acute toxicity; with increase in concentration of compound, acute toxicity study, mice
  Body weight change: gained additional weight

## Cl.N=C(N)c1ccc(C(=O)NO)cc1 [Compound 1d, 4-Carbamimidoyl-N-hydroxybenzamide Hydrochloride]
[2]
  Selectivity Index: 98.72
[2]; [6]
  IC50: < 0.2 µM
[2]; [7]
  IC50: 0.199 µM
[3]
  IC50 at 72 h: 19.6 µM

## CCN(CC)CCCC(C)Nc1ccnc2cc(Cl)ccc12 (stereo not shown) [Chloroquine, chloroquine, reference compound]
[2]
  Selectivity Index: 33069.00
[2]; [6]
  IC50: 0.002 µM
[4]; 100 mg/kg oral daily Days 0-4
  % Suppression ± SEM: 81.71 ± 1.82%
[4]; [8]
  % Parasitemia: 2.4 ± 0.08%
[4]; 100 mg/kg oral daily Days 0-4, listed as standard drug
  % Suppression ± SEM: 81.71%
[5]; [9]
  MST: 30 (+) days
[3]
  IC50 at 72 h: 66.1 µM

## CC1(C)N=C(N)N=C(N)N1c1ccc(Cl)cc1 [cycloguanil]
[1]
  IC50: 0.0045 µM

## N=C(NO)c1ccc(C(=O)NO)cc1 [Compound 1c, N-Hydroxy-4-(N-hydroxycarbamimidoyl)benzamide]
[2]
  Selectivity Index: 27.04
[2]; [6]
  IC50: 0.405 µM
[3]
  IC50 at 72 h: 11 µM

## COc1cc([C@@H]2c3cc4c(cc3[C@H](O)[C@H]3COC(=O)[C@H]23)OCO4)cc(OC)c1OC [Podophyllotoxin, reference compound]
[3]
  IC50 at 72 h: 0.002 µM
